Results published in ChEMBL document CHEMBL1124897, “(1-Pyrenylmethyl)amino alcohols, a new class of antitumor DNA intercalators. Discovery and initial amine side chain structure-activity studies” (1990).
Calls of active or inactive are those of the source. The calls are words filed in the database; no cut-off is given here.

Experiments:
P388 [1] = experiment: In vivo antitumor activity against murine lymphocytic leukemia P388 measured as lethal dose […]; type: functional, Mus musculus; set-up: unit: mg/kg
How it was run: (§1)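 Male CD2-F1 mice (20 ± 3 g) implanted ip with 1 × 10^6 viable P388 cells on day 0. Drug given ip as aqueous suspension or solution in 0.9% NaCl or 5% dextrose on days 1, 5 and 9, dosed per body weight in mg/kg. Several dose levels bracketing the LD20 were tested, six mice per dose. Deaths before the control median day of death were counted as drug toxicity.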

P388 [2] = experiment: In vivo antitumor activity against murine lymphocytic leukemia P388 measured as optimal dose which is the highest nontoxic dose; type: functional, Mus musculus
P388 [3] = experiment: In vivo antitumor activity against murine lymphocytic leukemia P388, measured as percent increase in life span; type: functional, organism-based; conditions: Mus musculus
How it was run: (§2)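 Male CD2-F1 mice (20 ± 3 g) implanted ip with 1 × 10^6 viable P388 cells on day 0. Compound given ip as aqueous suspension or solution in 0.9% NaCl or 5% dextrose on days 1, 5 and 9, dosed per mg/kg body weight. Several doses bracketing LD20 were tested, six mice per dose. %ILS was calculated from median day of death of treated versus control mice. Values are optimal from at least two experiments.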

P388 [4] = experiment: In vivo antitumor activity against murine lymphocytic leukemia P388 measured as percent increase in life span; type: functional, Mus musculus; how it was run: as §1
P388 [5] = experiment: In vivo antitumor activity against murine lymphocytic leukemia P388 measured as optimal dose; type: functional, Mus musculus; how it was run: as §2

| SMILES | LD20 (P388 [1]) | Optimal dose (P388 [2]) | ILS (P388 [3]) | ILS (P388 [4]) | Optimal dose (P388 [5]) |
| --- | --- | --- | --- | --- | --- |
| CCCNCc1ccc2ccc3cccc4ccc1c2c34.Cl | 150 | 225 mg/kg | inactive |  |  |
| CCC(CO)NCc1ccc2ccc3cccc4ccc1c2c34.Cl (stereo not given) | 450 |  |  | 25% | 366 mg/kg |
| NCCCCCCNCc1ccc2ccc3cccc4ccc1c2c34 | 75 | 75 mg/kg | inactive |  |  |
| CC(C)C(CO)(CO)NCc1ccc2ccc3cccc4ccc1c2c34.Cl | 300 |  |  | 55% | 450 mg/kg |
| OCC1OC(O)C(NCc2ccc3ccc4cccc5ccc2c3c45)C(O)C1O (stereo not given) | 400 |  |  | 20% | 450 mg/kg |
| Cl.c1cc2ccc3ccc(CNCCCN4CCOCC4)c4ccc(c1)c2c34 | 150 |  |  | 20% | 150 mg/kg |
| CC(=O)OCC(COC(C)=O)(COC(C)=O)NCc1ccc2ccc3cccc4ccc1c2c34 | 500 |  |  | 30% | 315 mg/kg |
| CC(C)(CO)NCc1ccc2ccc3cccc4ccc1c2c34.Cl | 450 |  |  | 45% | 250 mg/kg |
| Cl.OCCCCCNCc1ccc2ccc3cccc4ccc1c2c34 | 196 | 131 mg/kg | inactive |  |  |
| CC(C)C(CO)NCc1ccc2ccc3cccc4ccc1c2c34.Cl (stereo not given) | 450 |  |  | 27% | 200 mg/kg |
| CC(C)(O)CNCc1ccc2ccc3cccc4ccc1c2c34.Cl | 220 |  | inactive |  | 330 mg/kg |
| Cl.OCC(NCc1ccc2ccc3cccc4ccc1c2c34)c1ccccc1 (stereo not given) | 675 | 675 mg/kg | inactive |  |  |
| Cl.N#CCCNCc1ccc2ccc3cccc4ccc1c2c34 | 300 | 300 mg/kg | inactive |  |  |
| Cl.c1ccc(CCCCNCc2ccc3ccc4cccc5ccc2c3c45)cc1 | 130 | 88 mg/kg | inactive |  |  |
| CCC(CO)(CO)NCc1ccc2ccc3cccc4ccc1c2c34.Cl | 340 |  |  | 140% | 303 mg/kg |
| CC(O)CNCc1ccc2ccc3cccc4ccc1c2c34.Cl (stereo not given) | 600 |  |  | 28% | 300 mg/kg |
| Cl.Clc1ccc(CNCc2ccc3ccc4cccc5ccc2c3c45)cc1Cl | 400 | 900 mg/kg | inactive |  |  |
| Cl.c1ccc(CNCc2ccc3ccc4cccc5ccc2c3c45)cc1 | 600 | 900 mg/kg | inactive |  |  |
| CC1(NCc2ccc3ccc4cccc5ccc2c3c45)COC(C)(C)OC1.Cl | 675 | 675 mg/kg | inactive |  |  |
| CCN(CC)CCCC(C)NCc1ccc2ccc3cccc4ccc1c2c34.Cl (stereo not given) | 100 | 150 mg/kg | inactive |  |  |
| CCC(COC(C)=O)(COC(C)=O)NCc1ccc2ccc3cccc4ccc1c2c34 | 675 | 303 mg/kg |  | 40% |  |

| SMILES | LD20 (P388 [1]) | Optimal dose (P388 [2]) | ILS (P388 [3]) | ILS (P388 [4]) | Optimal dose (P388 [5]) |
| --- | --- | --- | --- | --- | --- |
| COCC(C)(CO)NCc1ccc2ccc3cccc4ccc1c2c34 (stereo not given) | 135 |  |  | 30% | 180 mg/kg |
| Cl.OCCNCc1ccc2ccc3cccc4ccc1c2c34 | 220 |  |  | 31% | 221 mg/kg |
| Cl.OCC(CO)(CO)NCc1ccc2ccc3cccc4ccc1c2c34 | 215 |  |  | 90% | 198 mg/kg |
| CC(CO)(CO)NCCCc1ccc2ccc3cccc4ccc1c2c34.Cl | 67.5 | 100 mg/kg | inactive |  |  |
| Cl.OCCCNCc1ccc2ccc3cccc4ccc1c2c34 | 120 | 120 mg/kg |  | 20% |  |
| CC1(C)OC[C@@H](O)[C@H](NCc2ccc3ccc4cccc5ccc2c3c45)CO1 | 675 | 1013 mg/kg | inactive |  |  |
| C=CCNCc1ccc2ccc3cccc4ccc1c2c34.Cl | 369 | 550 mg/kg | inactive |  |  |
| CC(=O)OCC(C)(COC(C)=O)NCc1ccc2ccc3cccc4ccc1c2c34 | 300 | 300 mg/kg |  | 65% |  |
| CC(C)CC(CO)NCc1ccc2ccc3cccc4ccc1c2c34.Cl (stereo not given) | 675 | 1012 mg/kg | inactive |  |  |
| Cl.OCCCCNCc1ccc2ccc3cccc4ccc1c2c34 | 208 | 139 mg/kg | inactive |  |  |
| Cl.NCCCCNCc1ccc2ccc3cccc4ccc1c2c34 | 28 | 19 mg/kg | inactive |  |  |
| CC(O)CCNCc1ccc2ccc3cccc4ccc1c2c34.Cl (stereo not given) | 168 | 168 mg/kg | inactive |  |  |
| CCCCCC(CO)(CO)NCc1ccc2ccc3cccc4ccc1c2c34.Cl | 675 | 675 mg/kg | inactive |  |  |
| CC(C)(CO)CCCNCc1ccc2ccc3cccc4ccc1c2c34.Cl | 215 | 215 mg/kg | inactive |  |  |
| CN(CCO)Cc1ccc2ccc3cccc4ccc1c2c34.Cl | 366 | 365 mg/kg | inactive |  |  |
| CC(NCc1ccc2ccc3cccc4ccc1c2c34)C(O)c1ccccc1.Cl (stereo not given) | 450 | 675 mg/kg | inactive |  |  |
| CN(CCCN)CCCNCc1ccc2ccc3cccc4ccc1c2c34.Cl | 23 |  |  | 20% | 23 mg/kg |
| Cl.c1ccc(CCNCc2ccc3ccc4cccc5ccc2c3c45)cc1 | 335 | 335 mg/kg | inactive |  |  |
| CN(C)CCCNCc1ccc2ccc3cccc4ccc1c2c34.Cl | 85 | 127 mg/kg | inactive |  |  |
| CCN(CC)Cc1ccc2ccc3cccc4ccc1c2c34.Cl | 452 | 452 mg/kg | inactive |  |  |
| CC(CO)(CO)NCc1ccc2ccc3cccc4ccc1c2c34.Cl | 300 |  |  | 125% | 300 mg/kg |

| SMILES | LD20 (P388 [1]) | Optimal dose (P388 [2]) | ILS (P388 [3]) | ILS (P388 [4]) | Optimal dose (P388 [5]) |
| --- | --- | --- | --- | --- | --- |
| Cl.c1cc2ccc3ccc(CNCCCNC4CCCCC4)c4ccc(c1)c2c34 | 134 | 200 mg/kg | inactive |  |  |
| Cl.OCCN(CCO)CCCNCc1ccc2ccc3cccc4ccc1c2c34 | 96 | 64 mg/kg | inactive |  |  |
| Cl.OCCN(CCO)Cc1ccc2ccc3cccc4ccc1c2c34 | 225 | 225 mg/kg | inactive |  |  |
| Cl.c1ccc(CCCNCc2ccc3ccc4cccc5ccc2c3c45)cc1 | 300 | 300 mg/kg | inactive |  |  |
| Cl.NCCCCCNCc1ccc2ccc3cccc4ccc1c2c34 | 20 | 116 mg/kg | inactive |  |  |
| CCC(C)C(CO)NCc1ccc2ccc3cccc4ccc1c2c34.Cl (stereo not given) | 675 | 675 mg/kg | inactive |  |  |
| Cl.c1ccc(NCCNCc2ccc3ccc4cccc5ccc2c3c45)cc1 | 300 | 200 mg/kg | inactive |  |  |
| Cl.OCC(O)C(CO)NCc1ccc2ccc3cccc4ccc1c2c34 (stereo not given) | 140 |  |  | 25% | 125 mg/kg |
| Cl.OCCNCCNCc1ccc2ccc3cccc4ccc1c2c34 | 200 | 134 mg/kg | inactive |  |  |
| CCC(O)CNCc1ccc2ccc3cccc4ccc1c2c34.Cl (stereo not given) | 225 | 225 mg/kg | inactive |  |  |
| Cl.NCc1ccc2ccc3cccc4ccc1c2c34 | 130 | 194 mg/kg | inactive |  |  |
| CC(O)CNCCNCc1ccc2ccc3cccc4ccc1c2c34.Cl (stereo not given) | 150 | 150 mg/kg | inactive |  |  |
| CCN(CC)CCNCc1ccc2ccc3cccc4ccc1c2c34.Cl | 120 | 180 mg/kg | inactive |  |  |
| Cl.OCC(NCc1ccc2ccc3cccc4ccc1c2c34)C(O)c1ccccc1 (stereo not given) | 675 | 1013 mg/kg | inactive |  |  |
| COCCNCc1ccc2ccc3cccc4ccc1c2c34.Cl | 200 | 133 mg/kg | inactive |  |  |
| Cl.OC(CNCc1ccc2ccc3cccc4ccc1c2c34)c1ccccc1 (stereo not given) | 450 | 450 mg/kg | inactive |  |  |
| CCOCC(CO)(CO)NCc1ccc2ccc3cccc4ccc1c2c34.Cl | 225 |  |  | 30% | 168 mg/kg |
| CC(O)C(C)(CO)NCc1ccc2ccc3cccc4ccc1c2c34.Cl (stereo not given) | 125 |  |  | 77% | 125 mg/kg |
| CC(C)OCCCNCc1ccc2ccc3cccc4ccc1c2c34.Cl | 180 | 120 mg/kg | inactive |  |  |
| Cl.NCCCN1CCN(CCCNCc2ccc3ccc4cccc5ccc2c3c45)CC1 | 37 | 37 mg/kg |  |  |  |
